In brackets after ≈: the same amount, converted by molar mass.
What was measured:
Assay type in all cases: functional
[1] = test system: Staphylococcus aureus; assay: Bactericidal activity against MLS-resistant Staphylococcus aureus PU 20 expressing constitutive ermC gene pretreated followed by subculture in absence of compound measured after 24 hrs
How it was run: (§1)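 MBC assay. Following MIC determination by CLSI standard two-fold broth dilution, samples at 1–8 fold MIC were transferred to fresh culture medium. They were subcultured for 24 h without antibiotic. Isolates were identified by 16S rDNA sequencing. S. aureus ATCC 29213 was used as a control strain.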

[2] = test system: Streptococcus pneumoniae; assay: Bactericidal activity against penicillin-susceptible Streptococcus pneumoniae PU 09 expressing mef gene pretreated followed by subculture in absence of compound measured after 24 hrs
How it was run: (§2)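 Isolates were identified by 16S rDNA sequencing. MIC was determined by CLSI-recommended two-fold broth dilution. For MBC, samples from 1–8 fold MIC were transferred to culture medium and subcultured for 24 h without antibiotic.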

[3] = test system: Staphylococcus aureus; assay: Antibacterial activity against MLS-resistant Staphylococcus aureus PU 32 expressing inducible ermA gene assessed as reduction in microbial growth by CLSI based two-fold broth dilution method
[4] = test system: Streptococcus pyogenes; assay: Selectivity ratio of MBC to MIC for MLS-resistant Streptococcus pyogenes 01-968 expressing inducible ermB gene
How it was run: (§3)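 MBC/MIC ratio. MIC was measured by CLSI standard two-fold broth dilution. MBC was measured by transferring samples at 1–8 fold MIC to culture medium and subculturing for 24 h without antibiotic. Isolates were identified by 16S rDNA sequencing.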

[5] = test system: Streptococcus pneumoniae; assay: Antibacterial activity against penicillin-susceptible Streptococcus pneumoniae PU 09 expressing mef gene assessed as reduction in microbial growth by CLSI based two-fold broth dilution method
[6] = test system: Streptococcus pyogenes; assay: Selectivity ratio of MBC to MIC for MLS-resistant Streptococcus pyogenes 12-206 expressing constitutive ermA gene; how it was run: as §3
[7] = test system: Staphylococcus aureus; assay: Bactericidal activity against MLS/methicillin-resistant Staphylococcus aureus PU 32 expressing inducible ermA gene pretreated followed by subculture in absence of compound measured after 24 hrs; how it was run: as §1
[8] = test system: Streptococcus pyogenes; assay: Bactericidal activity against MLS-resistant Streptococcus pyogenes 01-968 expressing inducible ermB gene pretreated followed by subculture in absence of compound measured after 24 hrs; how it was run: as §1
[9] = test system: Streptococcus pneumoniae; assay: Bactericidal activity against erythromycin-susceptible Streptococcus pneumoniae ATCC49619 pretreated followed by subculture in absence of compound measured after 24 hrs; how it was run: as §2
[10] = test system: Haemophilus influenzae; assay: Antibacterial activity against azithromycin-susceptible Haemophilus influenzae ATCC 49247 assessed as reduction in microbial growth by CLSI based two-fold broth dilution method
[11] = test system: Streptococcus pneumoniae; assay: Selectivity ratio of MBC to MIC for Streptococcus pneumoniae 07P390 expressing constitutive ermB gene; how it was run: as §2
[12] = test system: Streptococcus pyogenes; assay: Bactericidal activity against MLS-resistant Streptococcus pyogenes 12-206 expressing constitutive ermA gene pretreated followed by subculture in absence of compound measured after 24 hrs; how it was run: as §1
[13] = test system: Streptococcus pyogenes; assay: Antibacterial activity against MLS-resistant Streptococcus pyogenes 12-206 expressing constitutive ermA gene assessed as reduction in microbial growth by CLSI based two-fold broth dilution method
[14] = test system: Staphylococcus aureus; assay: Antibacterial activity against MLS-resistant Staphylococcus aureus PU 20 expressing constitutive ermC gene assessed as reduction in microbial growth by CLSI based two-fold broth dilution method
[15] = test system: Streptococcus pyogenes; assay: Bactericidal activity against Streptococcus pyogenes 12-207 expressing mef gene pretreated followed by subculture in absence of compound measured after 24 hrs; how it was run: as §2
[16] = test system: Haemophilus influenzae; assay: Bactericidal activity against azithromycin-susceptible Haemophilus influenzae ATCC 49247 pretreated followed by subculture in absence of compound measured after 24 hrs; how it was run: as §2
[17] = test system: Streptococcus pyogenes; assay: Selectivity ratio of MBC to MIC for Streptococcus pyogenes 12-207 expressing mef gene; how it was run: as §2
[18] = test system: Moraxella catarrhalis; assay: Selectivity ratio of MBC to MIC for erythromycin-susceptible Moraxella catarrhalis 13L332; how it was run: as §2
[19] = test system: Moraxella catarrhalis; assay: Antibacterial activity against erythromycin-susceptible Moraxella catarrhalis 13L332 assessed as reduction in microbial growth by CLSI based two-fold broth dilution method
[20] = test system: Streptococcus pyogenes; assay: Antibacterial activity against Streptococcus pyogenes 12-207 expressing mef gene assessed as reduction in microbial growth by CLSI based two-fold broth dilution method
[21] = test system: Streptococcus pneumoniae; assay: Antibacterial activity against Streptococcus pneumoniae 07P390 expressing constitutive ermB gene assessed as reduction in microbial growth by CLSI based two-fold broth dilution method
[22] = test system: Moraxella catarrhalis; assay: Bactericidal activity against erythromycin-susceptible Moraxella catarrhalis 13L332 pretreated followed by subculture in absence of compound measured after 24 hrs; how it was run: as §2
[23] = test system: Streptococcus pneumoniae; assay: Selectivity ratio of MBC to MIC for penicillin-susceptible Streptococcus pneumoniae PU 09 expressing mef gene; how it was run: as §2
[24] = test system: Staphylococcus aureus; assay: Selectivity ratio of MBC to MIC for MLS/methicillin-resistant Staphylococcus aureus PU 32 expressing inducible ermA gene; how it was run: as §3
[25] = test system: Haemophilus influenzae; assay: Selectivity ratio of MBC to MIC for azithromycin-susceptible Haemophilus influenzae ATCC 49247; how it was run: as §2
[26] = test system: Streptococcus pyogenes; assay: Antibacterial activity against MLS-resistant Streptococcus pyogenes 01-968 expressing inducible ermB gene assessed as reduction in microbial growth by CLSI based two-fold broth dilution method
[27] = test system: Streptococcus pneumoniae; assay: Bactericidal activity against Streptococcus pneumoniae 07P390 expressing constitutive ermB gene pretreated followed by subculture in absence of compound measured after 24 hrs; how it was run: as §2
[28] = test system: Streptococcus pneumoniae; assay: Antibacterial activity against erythromycin-susceptible Streptococcus pneumoniae ATCC49619 assessed as reduction in microbial growth by CLSI based two-fold broth dilution method
[29] = test system: Streptococcus pneumoniae; assay: Selectivity ratio of MBC to MIC for erythromycin-susceptible Streptococcus pneumoniae ATCC49619; how it was run: as §2
[30] = test system: Staphylococcus aureus; assay: Selectivity ratio of MBC to MIC for MLS-resistant Staphylococcus aureus PU 20 expressing constitutive ermC gene; how it was run: as §3

Compound | MBC [1] [mg/L] | MBC [2] [mg/L] | MIC [3] [mg/L] | Selectivity ratio [4] | MIC [5] [mg/L] | Selectivity ratio [6] | MBC [7] [mg/L] | MBC [8] [mg/L] | MBC [9] [mg/L] | MIC [10] [mg/L] | Selectivity ratio [11] | MBC [12] [mg/L] | MIC [14] [mg/L] | MBC [16] [mg/L] | MIC [21] [mg/L] | Selectivity ratio [23] | Selectivity ratio [24] | Selectivity ratio [25] | MIC [26] [mg/L] | MIC [28] [mg/L] | other results
CC[C@H]1OC(=O)[C@@](C)(F)C(=O)[C@H](C)[C@@H](O[C@@H]2O[C@H](C)C[C@H](N(C)C)[C@H]2O)[C@](C)(OC/C=C/c2ccc3c(c2)c(=O)c(C(=O)NC)cn3C2CC2)C[C@@H](C)/C(=N\OC)[C@H](C)[C@H]2OC(=O)O[C@@]21C | > 256 | 0.5 (≈ 0.539 µM) | 1 | >8 | 0.25 | >8 | > 8 | > 0.016 | ≤ 0.008 | 32 | >8 | > 0.25 | 256 | 32 (≈ 34.5 µM) | ≤ 0.008 | 2 | >8 | 1 | ≤ 0.002 | ≤ 0.008 | MIC [13]: 0.031 mg/L; MBC [15]: 0.5 mg/L (≈ 0.539 µM); Selectivity ratio [17]: 4; Selectivity ratio [18]: >8; MIC [19]: 1 mg/L; MIC [20]: 0.125 mg/L; MBC [22]: > 8 mg/L; MBC [27]: > 0.062 mg/L
CC[C@H]1OC(=O)[C@@](C)(F)C(=O)[C@H](C)[C@@H](O[C@@H]2O[C@H](C)C[C@H](N(C)C)[C@H]2O)[C@](C)(OC)C[C@@H](C)/C(=N\OCC#Cc2ccc3c(c2)c(=O)c(C(=O)NC)cn3CC)[C@H](C)[C@H]2OC(=O)O[C@@]21C | > 256 | 1 (≈ 1.1 µM) | 2 | >8 | 0.25 | >8 | > 16 | > 0.016 | ≤ 0.008 | 32 | >8 | > 1 | 128 | 64 (≈ 70.1 µM) | 0.125 | 4 | >8 | 2 | ≤ 0.002 | ≤ 0.008 | MIC [13]: 0.125 mg/L; MBC [15]: 1 mg/L (≈ 1.1 µM); Selectivity ratio [17]: 4; Selectivity ratio [18]: >8; MIC [19]: 4 mg/L; MIC [20]: 0.25 mg/L; MBC [22]: > 32 mg/L; MBC [27]: > 1 mg/L
CC[C@H]1OC(=O)[C@@](C)(F)C(=O)[C@H](C)[C@@H](O[C@@H]2O[C@H](C)C[C@H](N(C)C)[C@H]2O)[C@](C)(OC)C[C@@H](C)/C(=N\OCC#Cc2ccc3c(c2)c(=O)c(C(=O)NC)cn3C2CC2)[C@H](C)[C@H]2OC(=O)O[C@@]21C | > 256 | 0.5 (≈ 0.541 µM) | 1 | >8 | 0.5 | >8 | > 8 | > 0.016 | ≤ 0.008 | 64 | >8 | > 4 | 128 | 256 (≈ 277 µM) | 0.25 | 1 | >8 | 4 | ≤ 0.002 | ≤ 0.008 | MIC [13]: 0.5 mg/L; MBC [15]: 1 mg/L (≈ 1.08 µM); Selectivity ratio [17]: 4; Selectivity ratio [18]: >8; MIC [19]: 4 mg/L; MIC [20]: 0.25 mg/L; MBC [22]: > 32 mg/L; MBC [27]: > 2 mg/L
CC[C@H]1OC(=O)[C@@](C)(F)C(=O)[C@H](C)[C@@H](O[C@@H]2O[C@H](C)C[C@H](N(C)C)[C@H]2O)[C@](C)(OC)C[C@@H](C)/C(=N\OCC#Cc2cncc3ccccc23)[C@H](C)[C@H]2OC(=O)O[C@@]21C | > 256 | 8 (≈ 9.85 µM) | 4 | >8 | 8 |  | > 32 | > 4 | 4 (≈ 4.93 µM) | 64 |  |  | 64 | 128 (≈ 158 µM) | > 32 | 1 | >8 | 2 | 0.5 | 2 | Selectivity ratio [29]: 2; Selectivity ratio [30]: >4
CC[C@H]1OC(=O)[C@@](C)(F)C(=O)[C@H](C)[C@@H](O[C@@H]2O[C@H](C)C[C@H](N(C)C)[C@H]2O)[C@](C)(OC)C[C@@H](C)/C(=N\OC/C=C/c2ccc3c(c2)c(=O)c(C(=O)NC)cn3CC)[C@H](C)[C@H]2OC(=O)O[C@@]21C | > 256 | 0.5 (≈ 0.546 µM) | 2 | >8 | 0.5 | >8 | > 16 | > 0.125 | ≤ 0.008 | 128 | >8 | > 8 | 128 | 256 (≈ 280 µM) | 0.25 | 1 | >8 | 2 | 0.016 | ≤ 0.008 | MIC [13]: 1 mg/L; MBC [15]: 1 mg/L (≈ 1.09 µM); Selectivity ratio [17]: 4; Selectivity ratio [18]: 8; MIC [19]: 8 mg/L; MIC [20]: 0.25 mg/L; MBC [22]: 64 mg/L (≈ 69.9 µM); MBC [27]: > 2 mg/L
CC[C@H]1OC(=O)[C@@](C)(F)C(=O)[C@H](C)[C@@H](O[C@@H]2O[C@H](C)C[C@H](N(C)C)[C@H]2O)[C@](C)(OC)C[C@@H](C)/C(=N\OCC#Cc2ccc3c(c2)c(=O)c(C(N)=O)cn3C2CC2)[C@H](C)[C@H]2OC(=O)O[C@@]21C | > 256 | 0.5 (≈ 0.549 µM) | 1 | >8 | 0.25 | >8 | 8 (≈ 8.78 µM) | > 0.016 | ≤ 0.008 | 32 | >8 | > 8 | 128 | 128 (≈ 140 µM) | 0.25 | 2 | 8 | 4 | ≤ 0.002 | ≤ 0.008 | MIC [13]: 1 mg/L; MBC [15]: 2 mg/L (≈ 2.2 µM); Selectivity ratio [17]: 8; Selectivity ratio [18]: >8; MIC [19]: 4 mg/L; MIC [20]: 0.25 mg/L; MBC [22]: > 32 mg/L; MBC [27]: > 2 mg/L
CC[C@H]1OC(=O)[C@@](C)(F)C(=O)[C@H](C)[C@@H](O[C@@H]2O[C@H](C)C[C@H](N(C)C)[C@H]2O)[C@](C)(OC/C=C/c2ccc3c(c2)c(=O)c(C(N)=O)cn3CC)C[C@@H](C)/C(=N\OC)[C@H](C)[C@H]2OC(=O)O[C@@]21C |  | 0.25 (≈ 0.277 µM) | 0.25 | >=4 | 0.25 | >8 | > 2 | 0.008 (≈ 0.00888 µM) | ≤ 0.008 | 64 | >8 | > 0.016 | > 256 | 128 (≈ 142 µM) | ≤ 0.008 | 1 | >8 | 2 | ≤ 0.002 | ≤ 0.008 | MIC [13]: ≤ 0.002 mg/L; MBC [15]: 0.25 mg/L (≈ 0.277 µM); Selectivity ratio [17]: 4; Selectivity ratio [18]: >8; MIC [19]: 0.5 mg/L; MIC [20]: 0.062 mg/L; MBC [22]: > 4 mg/L; MBC [27]: > 0.062 mg/L

Source: ChEMBL document CHEMBL4346654 (Eur J Med Chem, 2019)
